Active and inactive are the calls of the source. The calls are words filed in the database; no cut-off is given here.
What was measured:
[1] = Cell cycle arrest in human T24 cells assessed as alteration in cyclin A level at 5 to 20 uM after 24 hrs by Western blotting analysis; assay type: functional, cell-based; settings: T-24
T-24 [2] = test: Induction of apoptosis in human T24 cells assessed as condensed nuclei after 24 hrs by Hoechst 33258 staining-based fluorescence microscopic analysis relative to control; assay type: functional, cell-based
Outline: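 T24 cells on cover slips treated at […] for 24 h; untreated cells as control. Fixed in 4% paraformaldehyde for 10 min, PBS washes, Hoechst 33258 for 5 min. Nuclei imaged by fluorescence microscopy, excitation 350 nm, emission 460 nm.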

T-24 [3] = test: Induction of apoptosis in human T24 cells assessed as necrotic cells at 20 uM after 24 hrs by annexin-V-FITC/propidium iodide staining-based flow cytometry (reference value: 1.66%); assay type: functional
[4] = Cell cycle arrest in human T24 cells assessed as reduction in CDK2 level after 24 hrs by Western blotting analysis; assay type: functional, cell-based; settings: T-24
Outline: (§1)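 T24 cells treated at […] for 24 h and lysed in ice-cold RIPA buffer with protease inhibitors and NaF. Protein measured by Bradford; 30 micrograms per lane run on 12% SDS-PAGE and transferred to PVDF. Blocked 2 h at room temperature, primary antibody overnight at 4 C, HRP secondary (1:2000) 1 h, chemiluminescence detection.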

T-24 [5] = test: Induction of apoptosis in human T24 cells assessed as increase in intracellular ROS level at 5 to 20 uM after 24 hrs by DCFH/DA staining-based fluorescence microscopic analysis; assay type: functional, cell-based
T-24 [6] = test: Induction of apoptosis in human T24 cells assessed as pycnosis at 5 to 20 uM after 24 hrs by AO/EB staining-based fluorescence microscopic analysis relative to control; assay type: functional, cell-based
Outline: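 T24 cells seeded at 5 × 10^4 cells/mL on cover slips. Medium was replaced with fresh medium containing 10% FBS and compound at 5, 10 or 20 µM for 24 h. Cover slips were inverted onto AO/EB stain and viewed by fluorescence microscopy. Live cells score uniform green, early apoptotic green-yellow, late apoptotic orange, and necrotic orange without condensed chromatin. Untreated cells served as control.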

[7] = Induction of apoptosis in human T24 cells assessed as cytC upregulation at IC50 after 24 hrs by qRT-PCR analysis relative to control; assay type: functional, cell-based; settings: T-24
[8] = Cytotoxicity against human T24 cells after 2 days by MTT assay; assay type: functional, cell-based; settings: T-24, 48 h
Outline: (§2)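 Cells grown in medium with 10% heat-inactivated FBS at 37 C under 5% CO2. Compounds dissolved in medium with 1% DMSO; controls received 1% DMSO. After 2 days, MTT (10 mg/mL) added for 4 h, formazan dissolved in DMSO and absorbance read at 570/630 nm. Survival taken relative to negative control; IC50 by Bliss method (n = 5), at least three independent experiments.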

[9] = Induction of apoptosis in human T24 cells assessed as caspase-8 upregulation at IC50 after 24 hrs by qRT-PCR analysis relative to control; assay type: functional, cell-based; settings: T-24
HepG2 = test: Cytotoxicity against human HepG2 cells after 2 days by MTT assay; assay type: functional, cell-based; settings: HepG2, 48 h; outline: as §2
[10] = Cell cycle arrest in human T24 cells assessed as accumulation at G2 phase at 20 uM after 48 hrs by Rnase A/propidium iodide staining-based flow cytometry (reference value: 3.58%); assay type: functional; settings: T-24
Outline: (§3)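 T24 cells exposed to […] for 48 h, washed with ice-cold PBS, then fixed and permeabilized overnight in ice-cold 70% ethanol. RNase A (100 mg/mL) treatment at 37 C for 30 min, then PI staining (1 mg/mL) in the dark at 4 C for 30 min. Flow cytometry gave the percentage of cells in G1, S and G2 phase.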

T-24 [11] = test: Induction of apoptosis in human T24 cells assessed as reduction in Bcl2 protein expression after 6 to 24 hrs by Western blotting analysis; assay type: functional, cell-based
Outline: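 T24 cells exposed at 20 µM for 6, 12 and 24 h, then lysed in ice-cold RIPA with protease and phosphatase inhibitors. Protein was quantified by Bradford, and 30 µg per lane was run on 12% SDS-PAGE and transferred to PVDF. Membranes were blocked 2 h, probed with primary antibody at 4 °C overnight, then HRP secondary (1:2000) for 1 h, with chemiluminescent detection.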

NCI-H460 = test: Cytotoxicity against human NCI-H460 cells after 2 days by MTT assay; assay type: functional, cell-based; settings: NCI-H460, 48 h; outline: as §2
[12] = Induction of apoptosis in human T24 cells assessed as Bcl2 upregulation after 24 hrs by qRT-PCR analysis; assay type: functional, cell-based; settings: T-24
Outline: (§4)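 T24 cells treated at […] for 24 h before RNA extraction. SYBR Green qRT-PCR with 500 nM primers: 2 min at 50 C, 10 min at 95 C, then 40 cycles of 15 s at 95 C and 1 min at 60 C. Expression by the ΔCt method against actin, normalized to untreated cells; run in triplicate.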

T-24 [13] = test: Induction of apoptosis in human T24 cells assessed as necrotic cells at 5 uM after 24 hrs by annexin-V-FITC/propidium iodide staining-based flow cytometry (reference value: 1.66%); assay type: functional
MGC-803 = test: Cytotoxicity against human MGC803 cells after 2 days by MTT assay; assay type: functional, cell-based; settings: MGC-803, 48 h; outline: as §2
[14] = Cytotoxicity against human SKOV3 cells after 2 days by MTT assay; assay type: functional, cell-based; settings: SK-OV-3, 48 h; outline: as §2
[15] = Induction of apoptosis in human T24 cells assessed as caspase-3 upregulation at IC50 after 24 hrs by qRT-PCR analysis relative to control; assay type: functional, cell-based; settings: T-24
[16] = Cell cycle arrest in human T24 cells assessed as accumulation at G2 phase at 10 uM after 48 hrs by Rnase A/propidium iodide staining-based flow cytometry (reference value: 3.58%); assay type: functional; settings: T-24; outline: as §3
T-24 [17] = test: Induction of apoptosis in human T24 cells assessed as increase in caspase-9 protein expression at 20 uM after 6 to 24 hrs by Western blotting analysis; assay type: functional, cell-based
T-24 [18] = test: Induction of apoptosis in human T24 cells assessed as cell budding at 5 to 20 uM after 24 hrs by AO/EB staining-based fluorescence microscopic analysis relative to control; assay type: functional
[19] = Induction of apoptosis in human T24 cells assessed as caspase-3 upregulation after 24 hrs by qRT-PCR analysis; assay type: functional, cell-based; settings: T-24; outline: as §4
A549 = test: Cytotoxicity against human A549 cells after 2 days by MTT assay; assay type: functional, cell-based; settings: A549, 48 h; outline: as §2
[20] = Cell cycle arrest in human T24 cells assessed as accumulation at S phase at 10 uM after 48 hrs by Rnase A/propidium iodide staining-based flow cytometry (reference value: 62%); assay type: functional; settings: T-24; outline: as §3
T-24 [21] = test: Induction of apoptosis in human T24 cells assessed as increase in caspase-7 protein expression at 20 uM after 6 to 24 hrs by Western blotting analysis; assay type: functional, cell-based
[22] = Cell cycle arrest in human T24 cells assessed as accumulation at S phase at 20 uM after 48 hrs by Rnase A/propidium iodide staining-based flow cytometry (reference value: 62%); assay type: functional; settings: T-24; outline: as §3
[23] = Cell cycle arrest in human T24 cells assessed as reduction in Cyclin E level after 24 hrs by Western blotting analysis; assay type: functional, cell-based; settings: T-24; outline: as §1
[24] = Cell cycle arrest in human T24 cells assessed as increase in p16 level after 24 hrs by Western blotting analysis; assay type: functional, cell-based; settings: T-24; outline: as §1

COc1ccc2c(c1)/C(=N\O)C(c1c[nH]c3ccc(OC)cc13)=N2
Activity [1]: inactive
Activity (T-24 [2]): Dose-dependent effect
Activity (T-24 [3]): 2.07%
Activity [4]: Dose-dependent effect
Activity (T-24 [5]): Active
Activity (T-24 [6]): Active
fold change (FC) [7]: 8.09
IC50 [8]: 4.31 µM
fold change (FC) [9]: 8.03
IC50 (HepG2): 9.92 µM
Activity [10]: 4.67%
Activity (T-24 [11]): Dose-dependent effect
IC50 (NCI-H460): 9.83 µM
Activity [12]: Dose-dependent effect
Activity (T-24 [13]): 1.18%
IC50 (MGC-803): 7.66 µM
IC50 [14]: 12.5 µM
fold change (FC) [15]: 24.8
Activity [16]: 5.47%
Activity (T-24 [17]): Active
Activity (T-24 [18]): Active
Activity [19]: Dose-dependent effect
IC50 (A549): 6.09 µM
Activity [20]: 37.5%
Activity (T-24 [21]): Active
Activity [22]: 28.4%
Activity [23]: Dose-dependent effect
Activity [24]: Dose-dependent effect
